# Measurements gathered from unrelated publications.
# Lines come from different studies, so protocols differ.
# Organism: Staphylococcus aureus
# Read-out: microbial growth
Structure (SMILES),test,test system,setting,MIC
CC(c1ccc(Cl)c(Cl)c1)n1cnc2cc3c(cc21)CCCC3 (centres unmarked),,,,3.1 to 6.3 µg/mL
CN[C@H](CC(C)C)C(=O)N[C@H]1C(=O)N[C@@H](CC(N)=O)C(=O)N[C@H]2C(=O)N[C@H]3C(=O)N[C@H](C(=O)N[C@H](C(=O)O)c4cc(O)cc(O)c4-c4cc3ccc4O)[C@H](O)c3ccc(c(Cl)c3)Oc3cc2cc(c3O[C@@H]2O[C@H](CO)[C@@H](O)[C@H](O)[C@H]2O[C@H]2C[C@](C)(N)[C@H](O)[C@H](C)O2)Oc2ccc(cc2Cl)[C@H]1O,broth dilution,25923,,0.78 µM
Cc1ccc2nc(-c3cccc([N+](=O)[O-])c3)[nH]c2c1,broth dilution,ATCC43300 MRSA,drug-resistant strain,64 µg/mL
CC1C(=NOCc2cc(-c3ccc(Cl)cc3)no2)CC(c2ccccc2)OC1c1ccccc1 (centres unmarked),broth dilution,MTCC96,24 h,25 µg/mL
CCCCCCCCCCCC(=O)NP(=O)(O)O,,ATCC33591 MRSA,drug-resistant strain,200 µg/mL
CN(C)[C@@H]1C(O)=C(C(N)=O)C(=O)[C@@]2(O)C(O)=C3C(=O)c4c(O)cccc4[C@@](C)(O)[C@H]3C[C@@H]12,,USA300,,256 µg/mL
COC(=O)c1cc(-c2cccc(NC(=O)Nc3ccc(C)c(Cl)c3)c2)on1,broth dilution,ATCC29213,,> 64 µg/mL
COc1cccc(-c2nc3ccccc3n2Cc2ccccc2)c1,broth dilution,ATCC43300 MRSA,drug-resistant strain,256 µg/mL
Cc1ccccc1-n1c(Cn2ncc3c(N)ncnc32)nc2cccc(C)c2c1=O,,NCTC8325,,> 30 µM
COc1ccc(-c2nc3ccc(C)cc3[nH]2)cc1O,broth dilution,ATCC43300 MRSA,drug-resistant strain,128 µg/mL
CNC(=O)c1cc(Sc2ccc(NC(=S)Nc3ccc(Cl)c(C(F)(F)F)c3)cc2)ccn1,,NCTC8325,,3 µM
COc1cccc(OC)c1C(=O)N[C@@H]1C(=O)N2[C@@H]1SC(C)(C)[C@@H]2C(=O)O,,ATCCBAA41,"drug-resistant strain, clinical isolate",> 64 µg/mL
Cc1ccc2nc(-c3ccco3)n(Cc3ccccc3)c2c1,broth dilution,ATCC43300 MRSA,drug-resistant strain,128 µg/mL
COC(=O)c1cc(-c2cccc(NC(=S)Nc3ccc(F)cc3)c2)on1,broth dilution,ATCC29213,,> 64 µg/mL
CO/N=C(\C(=O)N[C@@H]1C(=O)N2C(C(=O)O)=C(CSc3nc(=O)c(=O)[nH]n3C)CS[C@H]12)c1csc(N)n1,,USA300,,64 µg/mL
COC(=O)c1cc(-c2cccc(NC(=S)Nc3ccccc3)c2)on1,broth dilution,ATCC29213,,> 64 µg/mL
CSc1ccc(-c2nc3ccc(C)cc3n2Cc2ccccc2)cc1,broth dilution,ATCC43300 MRSA,drug-resistant strain,256 µg/mL
COC(=O)c1cc(-c2cccc(NC(=O)Nc3ccc(C)cc3)c2)on1,broth dilution,ATCC29213,,> 64 µg/mL
CCOc1ccc(-c2nc3ccc(C)cc3[nH]2)cc1,broth dilution,ATCC43300 MRSA,drug-resistant strain,256 µg/mL
CN[C@@H]1[C@H](O)[C@H](NC)[C@H]2O[C@@]3(O)C(=O)C[C@@H](C)O[C@H]3O[C@@H]2[C@H]1O,broth dilution,8325,,25 µg/mL
